Results published in ChEMBL document CHEMBL4014271, “Trimeric and Tetrameric A-Type Procyanidins from Peanut Skins” (2017).
Activity calls are given as the source filed them. The calls are words filed in the database; no cut-off is given here.

Columns and labels:
Assay type in all cases: functional
RAW264.7 [1] = experiment: Anti-inflammatory activity in mouse RAW264.7 cells assessed as inhibition of LPS-induced TNFalpha secretion at 10 ug/ml preincubated for 1 hr followed by LPS stimulation for 23 hrs by ELISA relative to control
Procedure, shortened: (§1)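 RAW264.7 murine macrophages were grown in DMEM with 10% FBS at 37 °C in 5% CO2 and seeded at 5 × 10^5 to 80−90% confluence. Procyanidins in sterile water were added at 10, 50 or 100 μg/mL for 1 h. LPS (E. coli 0111:B4, 1 μg/mL) followed for 23 h. TNF-α in the collected medium was measured by ELISA and reported as % inhibition of LPS-dependent secretion.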

RAW264.7 [2] = experiment: Anti-inflammatory activity in mouse RAW264.7 cells assessed as inhibition of LPS-induced TNFalpha secretion at 50 ug/ml preincubated for 1 hr followed by LPS stimulation for 23 hrs by ELISA relative to control; procedure, shortened: as §1
RAW264.7 [3] = experiment: Anti-inflammatory activity in mouse RAW264.7 cells assessed as inhibition of LPS-induced TNFalpha secretion at 100 ug/ml preincubated for 1 hr followed by LPS stimulation for 23 hrs by ELISA relative to control; procedure, shortened: as §1

## Oc1cc(O)c2c(c1)O[C@@]1(c3ccc(O)c(O)c3)Oc3cc(O)c4c(c3[C@@H]2[C@H]1O)O[C@H](c1ccc(O)c(O)c1)[C@H](O)[C@H]4c1c(O)cc2c(c1O)C[C@H](O)[C@@H](c1ccc(O)c(O)c1)O2
RAW264.7 [1]
  inhibition at 10 µg/mL: 28.6%
RAW264.7 [2]
  inhibition at 50 µg/mL: 99.4%
RAW264.7 [3]
  inhibition at 100 µg/mL: 100%

## Oc1cc(O)c2c(c1)O[C@@]1(c3ccc(O)c(O)c3)Oc3cc(O)c4c(c3[C@@H]2[C@H]1O)O[C@H](c1ccc(O)c(O)c1)[C@H](O)[C@H]4c1c(O)cc2c(c1O)[C@@H]1c3c(cc(O)c4c3O[C@H](c3ccc(O)c(O)c3)[C@@H](O)C4)O[C@](c3ccc(O)c(O)c3)(O2)[C@@H]1O
RAW264.7 [1]
  inhibition at 10 µg/mL: 4.26%
RAW264.7 [2]
  inhibition at 50 µg/mL: 71.2%
RAW264.7 [3]
  inhibition at 100 µg/mL: 98.6%

## Oc1cc(O)c2c(c1)O[C@@]1(c3ccc(O)c(O)c3)Oc3cc(O)c4c(c3[C@@H]2[C@H]1O)O[C@H](c1ccc(O)c(O)c1)[C@H](O)[C@H]4c1c(O)cc2c(c1O)[C@@H]1c3c(cc(O)c4c3O[C@H](c3ccc(O)c(O)c3)[C@H](O)C4)O[C@](c3ccc(O)c(O)c3)(O2)[C@@H]1O
RAW264.7 [1]
  inhibition at 10 µg/mL: 82.2%
RAW264.7 [2]
  inhibition at 50 µg/mL: 100%
RAW264.7 [3]
  inhibition at 100 µg/mL: 100%

## Oc1cc(O)c2c(c1)O[C@@]1(c3ccc(O)c(O)c3)Oc3cc(O)c4c(c3[C@@H]2[C@H]1O)O[C@H](c1ccc(O)c(O)c1)[C@@H](O)C4
RAW264.7 [3]
  inhibition: inactive

## Oc1cc(O)c2c(c1)O[C@@]1(c3ccc(O)c(O)c3)Oc3cc(O)c4c(c3[C@@H]2[C@H]1O)O[C@@]1(c2ccc(O)c(O)c2)Oc2cc(O)c3c(c2[C@@H]4[C@H]1O)O[C@H](c1ccc(O)c(O)c1)[C@@H](O)C3
RAW264.7 [1]
  inhibition at 10 µg/mL: 6.28%
RAW264.7 [2]
  inhibition at 50 µg/mL: 78.8%
RAW264.7 [3]
  inhibition at 100 µg/mL: 100%

## Oc1cc(O)c2c(c1)O[C@@H](c1ccc(O)c(O)c1)[C@@H](O)[C@H]2c1c(O)cc(O)c2c1O[C@@]1(c3ccc(O)c(O)c3)Oc3cc(O)c4c(c3[C@@H]2[C@H]1O)O[C@H](c1ccc(O)c(O)c1)[C@@H](O)C4
RAW264.7 [3]
  inhibition: inactive

## Oc1cc(O)c2c(c1)O[C@H](c1ccc(O)c(O)c1)[C@H](O)[C@H]2c1c(O)cc2c(c1O)[C@@H]1c3c(cc(O)c4c3O[C@H](c3ccc(O)c(O)c3)[C@@H](O)C4)O[C@](c3ccc(O)c(O)c3)(O2)[C@@H]1O
RAW264.7 [1]
  inhibition at 10 µg/mL: 0%
RAW264.7 [2]
  inhibition at 50 µg/mL: 89.7%
RAW264.7 [3]
  inhibition at 100 µg/mL: 100%
